ChEMBL document CHEMBL1909618, “Non-steroidal dissociated glucocorticoid agonists: indoles as A-ring mimetics and function-regulating pharmacophores” (Bioorg Med Chem Lett, 2011)
The source made the active and inactive calls. The rule behind the calls is not given here.

Experiments:
[1] = molecular target: T1, Androgen receptor (Homo sapiens) (UniProt P10275); test: Displacement of [3H]-testosterone from human recombinant androgen receptor expressed in baculovirus infected insect cells at 1200 nM
T1 sequence (whole entry): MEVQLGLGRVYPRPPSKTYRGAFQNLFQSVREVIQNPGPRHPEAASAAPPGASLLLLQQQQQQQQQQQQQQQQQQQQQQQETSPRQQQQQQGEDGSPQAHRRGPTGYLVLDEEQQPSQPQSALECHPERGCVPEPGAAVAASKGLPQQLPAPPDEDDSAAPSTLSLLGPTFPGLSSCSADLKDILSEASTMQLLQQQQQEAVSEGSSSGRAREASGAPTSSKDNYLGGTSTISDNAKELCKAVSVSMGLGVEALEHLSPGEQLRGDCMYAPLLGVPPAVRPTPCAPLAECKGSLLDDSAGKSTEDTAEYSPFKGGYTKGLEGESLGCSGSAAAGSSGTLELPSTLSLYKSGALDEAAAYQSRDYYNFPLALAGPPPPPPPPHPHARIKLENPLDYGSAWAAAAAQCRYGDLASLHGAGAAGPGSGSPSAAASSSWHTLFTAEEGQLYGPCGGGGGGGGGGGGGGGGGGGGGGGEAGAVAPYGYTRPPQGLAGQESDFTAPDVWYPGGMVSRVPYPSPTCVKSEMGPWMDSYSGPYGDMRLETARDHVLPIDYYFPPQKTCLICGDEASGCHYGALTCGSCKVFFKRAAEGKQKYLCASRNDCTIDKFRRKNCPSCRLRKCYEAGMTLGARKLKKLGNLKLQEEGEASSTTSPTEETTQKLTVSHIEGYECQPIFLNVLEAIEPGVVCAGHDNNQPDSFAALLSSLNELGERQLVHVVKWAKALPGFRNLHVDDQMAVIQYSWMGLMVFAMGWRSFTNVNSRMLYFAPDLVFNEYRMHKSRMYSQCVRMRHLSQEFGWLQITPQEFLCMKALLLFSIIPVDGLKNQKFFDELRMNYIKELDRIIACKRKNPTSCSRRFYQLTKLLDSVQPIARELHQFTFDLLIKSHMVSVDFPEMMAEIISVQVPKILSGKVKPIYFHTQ
Method in brief: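 Competition of test compound at a single concentration against 10 nM ³H-testosterone for binding to recombinant human AR in lysates of baculovirus-infected cells. Dihydrotestosterone at 2 µM served as the positive control. Results are expressed as % of control.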

Homo sapiens = species: Homo sapiens; test: Selectivity ratio of IC50 for human recombinant glucocorticoid receptor to IC50 for human recombinant progesterone receptor
[2] = Half life in Sprague-Dawley rat at 2 mg/kg, iv; format: ADME, organism-based; set-up: dose 2 mg/kg, route intravenous; conditions: in vivo
Method in brief: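 Rat PK: IV dose 2 mg/kg in PEG400/water (70:30); oral dose 30 mg/kg in PEG400/H2O/Tween (80/18/2). Values are the mean of 3 rats.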

Row | Activity [1] | Ratio IC50 (Homo sapiens) | half-life [2] [h] | Structure (SMILES)
1 | inactive | – | – | COc1ccc(F)cc1C(C)(C)C[C@@](O)(Cc1cc2ccccc2[nH]1)C(F)(F)F
2 | – | 100 | 1.7 | CC(C)(C[C@@](O)(Cc1cc2ccc(C#N)cc2[nH]1)C(F)(F)F)c1cc(S(C)(=O)=O)cc2c1OCC2
